In the library only some 1.2% were active in any assay of this set; here they are far more common.
HKDC1 inh – inhibitors of human hexokinase HKDC1; recombinant HKDC1, G6PDH/diaphorase resazurin coupled fluorescence; 0.16% of 340,000 active; AID 493160; inhibition, % at 20 µM; Q2TB90;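 active = inhibition above about 35% when tested at 20 µM, limit read from the data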;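 note: plate controls were DMSO wells with enzyme for no effect and DMSO wells lacking enzyme for full effect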
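Test system: Recombinant HKDC1 (HK5) hexokinase enzyme, produced in-house | Input: HKDC1 at 5 µg/mL | Buffer or medium: Tris pH 8.0 buffer with MgCl2, Tween-20, BSA, BME | Schedule: 90 min reaction incubation at room temperature, dark | Technique: Resazurin-to-resorufin fluorescence via G6PDH and diaphorase coupling, 525/613 nm | Controls: DMSO wells with and without enzyme mix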
PfGluPho inh – PfG6PD (Plasmodium falciparum) enzyme inhibition; inhibition, % at 20 µM; PfGluPho enzyme, NADPH resazurin-diaphorase fluorescence; 0.78% of 350,000 active;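 active = inhibition reaching at least a set limit at 20 µM in the primary screen, cut at about 59% in these data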;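 note: 0% = DMSO wells with substrate and 100% = DMSO wells lacking glucose-6-phosphate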
Diaph inh CS – inhibits diaphorase or chemically oxidizes, flagging diaphorase assay artifacts; 0.69% of 190,000 active; diaphorase resazurin-to-resorufin fluorescence, NADH, 16 min; bacterial (C. kluyveri) enzyme, not human; inhibition, % at 20 µM; AID 1217;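 active = primary screen inhibition at 20 µM above a set limit, cut at about 50% in these data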;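 note: plate controls were DMSO with full reaction for no effect and wells lacking NADH for full effect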
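System: Bacterial diaphorase enzyme (C. kluyveri) | Incubation: 16-min room-temperature incubation before reading | Benchmarks: No-NADH positive control and DMSO neutral control | Measured by: Resorufin fluorescence 544/590 nm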
G6PDH CS – L. mesenteroides G6PDH inhibition counter-screen; Purified L. mesenteroides G6PDH, diaphorase/resazurin coupled fluorescence, 45 min; inhibition, % at 5 µM; 0.12% of 200,000 active; in the data active = inhibition above about 50%
PfG6PD confirm – confirmation of Plasmodium falciparum G6PD inhibitors; shares compounds with PfGluPho inh; recombinant PfGluPho, NADPH-diaphorase-resazurin fluorescence; inhibition, % at 20 µM; 34% of 2,400 active; AID 504753;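 active = inhibition of at least 50% at 20 µM in any single replicate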;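 note: 0% = DMSO with substrate and 100% = DMSO lacking glucose-6-phosphate substrate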
Diaph ctr 10uM – counter-screen for P. falciparum G6PD inhibitors: diaphorase inhibitors, oxidizers. inhibition, % at 20 µM. AID 504862. diaphorase-coupled resazurin reduction, fluorescence, NADPH 10 uM. 39% of 820 active. shares compounds with PfGluPho inh;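 active = average inhibition reaching 50% or more with the compound at 20 µM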;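 note: resorufin red fluorescence formed as diaphorase reduces resazurin using NADPH; 0% = DMSO with enzyme and 100% = DMSO without enzyme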
Diaph ctr 30uM – counter-screen for P. falciparum G6PD inhibitors: diaphorase inhibitors, oxidizers. shares compounds with PfGluPho inh. Diaphorase/resazurin coupled assay, resorufin fluorescence, 30 uM NADPH. inhibition, % at 20 µM. 29% of 820 active. AID 504863;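 active = inhibition averaging 50% or more, tested at 20 µM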;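 note: 0% = DMSO with enzyme and 100% = DMSO wells lacking diaphorase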
* marks the source's active call; other numbers are inactive results.

Results for CC1=C(SCCC#N)S/C(=C2\SC(C)=C(SCCC#N)S2)S1 ?
HKDC1 inh: 1; PfGluPho inh: 60*; Diaph inh CS: 26; G6PDH CS: 2; PfG6PD confirm: 3

How did CCn1c(SCC(=O)Nc2ccc(OC)c(OC)c2)nnc1-c1cnccn1 do in these assays?
HKDC1 inh: 8; PfGluPho inh: 16

Results for CN(C)c1ccc(NC(=S)c2ccc3ccccc3n2)cc1 ?
HKDC1 inh: -17; PfGluPho inh: 67*; PfG6PD confirm: 37

Results for COc1ccc(Nc2cc(C)c3c(O)cccc3n2)cc1 ?
HKDC1 inh: 8; PfGluPho inh: 120*; PfG6PD confirm: 56*; Diaph ctr 10uM: 19; Diaph ctr 30uM: 43

How did CCOc1ccccc1NC(=O)CSc1nnc(-c2cnccn2)n1CC do in these assays?
HKDC1 inh: -3; PfGluPho inh: 73*; Diaph inh CS: 6; G6PDH CS: 4; PfG6PD confirm: 48

What do the screens show for `COc1ccc(NC(=S)NC(NC(=O)c2ccccc2Cl)C(Cl)(Cl)Cl)c([N+](=O)[O-])c1` (centres undefined)?
HKDC1 inh: -1; PfGluPho inh: 11; Diaph inh CS: 29; G6PDH CS: -4

How did O=[N+]([O-])c1ccc(S(=O)(=O)N2CCN=C2SCc2cccnc2)cc1 do in these assays?
HKDC1 inh: 3; PfGluPho inh: -18; Diaph inh CS: 9; G6PDH CS: 4

What do the screens show for `O=C(Nc1sc2c(c1C(=O)O)CCC2)c1ccc(F)cc1`?
HKDC1 inh: -3; PfGluPho inh: 91*; Diaph inh CS: 11; G6PDH CS: -4; PfG6PD confirm: 54*; Diaph ctr 10uM: 42; Diaph ctr 30uM: 39

What do the screens show for `COc1ccc(NC(=S)NC(NC(=O)CCl)C(Cl)(Cl)Cl)c([N+](=O)[O-])c1` (centres undefined)?
HKDC1 inh: 19; PfGluPho inh: 65*; Diaph inh CS: 32; G6PDH CS: 8; PfG6PD confirm: 48

Results for COCCNC(=S)Nc1ccc(N2CCCCC2)cc1 ?
HKDC1 inh: -18; PfGluPho inh: 64*; Diaph inh CS: -4; G6PDH CS: 6; PfG6PD confirm: 14

What do the screens show for `COc1cccc(NC(=O)c2ccc(-c3ccc([N+](=O)[O-])cc3)o2)c1`?
HKDC1 inh: 4; PfGluPho inh: 64*; G6PDH CS: 13; PfG6PD confirm: 6

What do the screens show for `COC(=O)c1ccc(Nc2c([N+](=O)[O-])ccc3nonc23)cc1`?
HKDC1 inh: -1; PfGluPho inh: -20

How did CC1CCc2[nH]c3ccc(C(=O)N(C)CC(=O)Nc4ccccc4Br)cc3c2C1 (centres undefined) do in these assays?
HKDC1 inh: 11; PfGluPho inh: 90*; PfG6PD confirm: 47

Results for Cc1coc2c1C(=O)C(=O)c1c-2ccc2c1CCCC2(C)C ?
HKDC1 inh: 22; PfGluPho inh: 17; Diaph inh CS: 31; G6PDH CS: 45

Results for Cc1c(Cc2ccc3c(c2)OCO3)sc(NC(=O)c2cccc3ccccc23)c1C(N)=O ?
HKDC1 inh: -9; PfGluPho inh: 87*; Diaph inh CS: 21; G6PDH CS: 11; PfG6PD confirm: 30

How did COc1ccc(C(=O)C2CCN(CC(=O)Nc3ccc(C)cc3)CC2)cc1 do in these assays?
HKDC1 inh: -4; PfGluPho inh: 1

How did O=C(Nc1nnc(C(F)(F)F)s1)c1ccc(Br)s1 do in these assays?
HKDC1 inh: 2; PfGluPho inh: 85*; Diaph inh CS: 6; G6PDH CS: -4; PfG6PD confirm: 72*; Diaph ctr 10uM: 65*; Diaph ctr 30uM: 52*

Results for Cc1ccc2cc(C)c3nnc(SCC(=O)c4cccs4)n3c2c1C ?
HKDC1 inh: 0; PfGluPho inh: 8; Diaph inh CS: 6; G6PDH CS: 1

What do the screens show for `N#Cc1cc(N2CCCCC2)c([N+](=O)[O-])cc1C#N`?
HKDC1 inh: -7; PfGluPho inh: -3; Diaph inh CS: 10; G6PDH CS: 19

Results for c1ccc(Oc2ccccn2)cc1 ?
HKDC1 inh: 6; PfGluPho inh: -12
